Results taken from PMC4303578 (Chemical Science, 2014).

System: His6–FzmG
Assay: O2 consumption, Hansatech O2 electrode
Assay type: biochemical
Conditions: alpha-KG 1 mM (saturating), Fe(II)
Procedure, shortened: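 Apparent steady-state kinetics by Clark-type O2 electrode. Phosphonic acid substrate concentration varied; α-KG held at 1 mM (saturating). Enzyme held constant at 3.7 μM for most substrates and 9.25 μM for one. Reactions were started by adding enzyme. Initial O2-consumption rates were measured in triplicate. Km was taken from nonlinear Michaelis–Menten regression.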

Km (9.25 μM enzyme) [µM] | SMILES | Km (3.7 μM enzyme) [µM]
– | O=P(O)(O)CCO [2-HEP] | 210 ± 40
– | COC(=O)CP(=O)(O)O [Me-PnA] | 80 ± 20
– | O=CCP(=O)(O)O [PnAA] | 800 ± 300
8000 ± 1000 | O=C(O)CP(=O)(O)O [PnA] | –
